Activity calls are given as the source filed them. The calls are words filed in the database; no cut-off is given here.
Experiments:
[1] = target: T1, Cannabinoid receptor 2 (Homo sapiens, UniProt P34972); assay: Agonist activity at human CB2 receptor expressed in CHO cells assessed as inhibition of forskolin-induced cAMP levels after 20 mins; format: functional, cell-based
Procedure, shortened: (§1)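 hCB2-expressing CHO cells in 24-well plates, exposed to compounds 20 min at 37 °C in Hanks'/20 mM HEPES buffer with 0.1 mM IBMX, 0.2 mM Ro20-1724, 0.1% BSA; forskolin 4 µM then added for 45 min at 37 °C; cellular cAMP quantified by kit.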

[2] = target: T1, Cannabinoid receptor 2; assay: Partial agonist activity at human CB2 receptor expressed in CHO cells assessed as inhibition of forskolin-induced cAMP levels after 20 mins; format: functional, cell-based; procedure, shortened: as §1
[3] = target: T2, Cannabinoid receptor 1 (Homo sapiens, UniProt P21554); assay: Agonist activity at human CB1 receptor expressed in CHO cells assessed as inhibition of forskolin-induced cAMP levels after 20 mins; format: functional, cell-based
T2 sequence (P21554 whole entry): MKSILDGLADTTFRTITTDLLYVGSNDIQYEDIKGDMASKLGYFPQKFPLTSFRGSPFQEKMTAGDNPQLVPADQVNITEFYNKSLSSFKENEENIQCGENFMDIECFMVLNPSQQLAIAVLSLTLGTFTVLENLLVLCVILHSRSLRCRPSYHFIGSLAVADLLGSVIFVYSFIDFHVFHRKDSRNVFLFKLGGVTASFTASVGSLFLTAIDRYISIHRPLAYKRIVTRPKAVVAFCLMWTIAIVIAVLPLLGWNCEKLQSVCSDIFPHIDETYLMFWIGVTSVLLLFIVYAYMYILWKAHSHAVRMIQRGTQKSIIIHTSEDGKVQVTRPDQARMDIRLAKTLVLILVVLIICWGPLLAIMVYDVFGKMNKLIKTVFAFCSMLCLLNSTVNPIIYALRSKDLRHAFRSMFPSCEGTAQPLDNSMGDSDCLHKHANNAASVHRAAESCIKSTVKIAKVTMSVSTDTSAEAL

[4] = target: T2, Cannabinoid receptor 1; assay: Displacement of [3H]CP55940 from human CB1 receptor membrane fractions
Procedure, shortened: (§2)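 Membranes from confluent recombinant hCB1 or hCB2 cells: sonicated on ice in 20 mM Tris–HCl pH 7.4, 2 mM EDTA, 0.25 M sucrose with protease inhibitor; spun 3000 rpm 10 min, then supernatant 100,000 g 60 min at 4 °C; pellets stored at −80 °C. Radioligand [3H]-CP55940; its Kd per membrane set by Scatchard analysis.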

[5] = target: T1, Cannabinoid receptor 2; assay: Displacement of [3H]CP55940 from human CB2 receptor membrane fractions; procedure, shortened: as §2
[6] = target: T2, Cannabinoid receptor 1; assay: Partial agonist activity at human CB1 receptor expressed in CHO cells assessed as inhibition of forskolin-induced cAMP levels after 20 mins; format: functional, cell-based
[7] = system: Mus musculus; assay: Toxicity in mouse assessed as sedation at 0.1 to 1 mg/kg, iv measured at 15 mins post compound administration; format: organism-based; parameters: dose 0.1-1 mg/kg, route intravenous; settings: in vivo, 0.25 h
Procedure, shortened: (§3)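 ICR mice, n = 3 per dose, given compound iv in tail vein at 0.1 and 1.0 mg/kg, dissolved in MDAA and PEG solution. Behaviour observed 15 min post-dose and scored: 5 tonic convulsion, 4 catalepsy, 3 prone position/sedation, 2 crawling, 1 decreased locomotion, 0 normal.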

[8] = system: Mus musculus; assay: Toxicity in mouse assessed as catalepsy at 0.1 to 1 mg/kg, iv measured at 15 mins post compound administration; format: organism-based; parameters: dose 0.1-1 mg/kg, route intravenous; settings: in vivo, 0.25 h; procedure, shortened: as §3
[9] = species on record: Mus musculus; assay: Antipruritic activity against Crj:CD-1 ICR mouse assessed as inhibition of Compound 48/80-induced scratching behaviour at 1 % compound painted on shaven back 15 mins before challenge measured for 30 mins relative to control; format: functional

T1 sequence (P34972 whole entry): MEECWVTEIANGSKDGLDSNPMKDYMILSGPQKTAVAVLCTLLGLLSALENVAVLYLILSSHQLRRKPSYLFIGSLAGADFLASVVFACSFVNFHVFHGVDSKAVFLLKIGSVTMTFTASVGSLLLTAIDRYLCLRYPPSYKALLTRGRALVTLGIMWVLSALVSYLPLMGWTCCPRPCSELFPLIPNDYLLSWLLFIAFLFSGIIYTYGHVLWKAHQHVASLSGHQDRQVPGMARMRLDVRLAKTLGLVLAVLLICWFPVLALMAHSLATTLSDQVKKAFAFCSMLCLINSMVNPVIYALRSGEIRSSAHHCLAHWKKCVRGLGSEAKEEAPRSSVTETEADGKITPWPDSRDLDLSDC

SMILES | IC50 [1] | Activity [2] | IC50 [3] | Ki [4] | Ki [5] | Activity [6] | Activity [7] | Activity [8] | inhibition (INH) [9]
O=C(O)Cc1cnc(NC(=O)c2cc3c(n(CC4CCCCC4)c2=O)CCCCCC3)s1 | 3.5 nM | Active | 23 nM | 235 nM | 4.6 nM | Active |  |  | 
O=C(O)CCc1csc(NC(=O)c2cc3c(n(CC4CCCCC4)c2=O)CCCCCC3)n1 |  |  |  |  |  |  | Non-toxic | Non-toxic | 
O=C(O)c1ccc(CNC(=O)c2cc3c(n(CC4CCCCC4)c2=O)CCCCCC3)cc1 |  |  |  |  | 923 nM |  |  |  | 
O=C(N[C@@H](Cc1ccccc1)C(=O)O)c1cc2c(n(CC3CCCCC3)c1=O)CCCCCC2 | 126 nM |  | 297 nM | 738 nM | 33 nM |  |  |  | 
O=C(O)c1cccc(NC(=O)c2cc3c(n(CC4CCCCC4)c2=O)CCCCCC3)c1 | 268 nM |  | 611 nM | 1560 nM | 614 nM |  |  |  | 
O=C(O)Cc1ccccc1NC(=O)c1cc2c(n(CC3CCCCC3)c1=O)CCCCCC2 |  |  |  | 548 nM | 46 nM |  |  |  | 
O=C(N[C@@H](C(=O)O)c1ccccc1)c1cc2c(n(CC3CCCCC3)c1=O)CCCCCC2 | 4.4 nM | Active | > 2000 nM | 69 nM | 3 nM | Active |  |  | 
O=C(N[C@H](C(=O)O)C1CCCCC1)c1cc2c(n(CC3CCCCC3)c1=O)CCCCCC2 | 51 nM |  | > 2000 nM | 3060 nM | 111 nM |  |  |  | 
O=C(O)c1csc(NC(=O)c2cc3c(n(CC4CCCCC4)c2=O)CCCCCC3)n1 |  |  | > 2000 nM | > 5000 nM | > 5000 nM |  |  |  | 
O=C(N[C@H](C(=O)O)c1ccccc1)c1cc2c(n(CC3CCCCC3)c1=O)CCCCCC2 |  | Active | > 2000 nM |  | 1.2 nM | Active |  |  | 
CC(C)[C@H](NC(=O)c1cc2c(n(CC3CCCCC3)c1=O)CCCCCC2)C(=O)O |  |  |  | 1880 nM | 116 nM |  |  |  | 
O=C(O)Cc1cccc(NC(=O)c2cc3c(n(CC4CCCCC4)c2=O)CCCCCC3)c1 | 180 nM |  | 997 nM | 2880 nM | 120 nM |  |  |  | 
O=C(O)Cc1csc(NC(=O)c2cc3c(n(CC4CCCCC4)c2=O)CCCCCC3)n1 |  |  |  |  |  |  | Non-toxic | Non-toxic | 109%
O=C(O)c1ccc(NC(=O)c2cc3c(n(CC4CCCCC4)c2=O)CCCCCC3)cc1 | 38 nM |  | 291 nM | 370 nM | 107 nM |  |  |  | 
O=C(O)c1ccccc1NC(=O)c1cc2c(n(CC3CCCCC3)c1=O)CCCCCC2 | 167 nM |  | 657 nM | 2530 nM | 181 nM |  |  |  | 
O=C(O)Cc1ccc(NC(=O)c2cc3c(n(CC4CCCCC4)c2=O)CCCCCC3)cc1 | 96 nM |  | > 2000 nM | 3990 nM | 74 nM |  |  |  | 
O=C(O)c1cnc(NC(=O)c2cc3c(n(CC4CCCCC4)c2=O)CCCCCC3)s1 | 800 nM |  | > 2000 nM | > 5000 nM | 885 nM |  |  |  | 
CC(C)(NC(=O)c1cc2c(n(CC3CCCCC3)c1=O)CCCCCC2)C(=O)O |  |  |  | 1350 nM | 349 nM |  |  |  | 

Source: ChEMBL document CHEMBL2021918, “Discovery of S-444823, a potent CB1/CB2 dual agonist as an antipruritic agent” (Bioorg Med Chem Lett, 2012)
